Measured values of several laboratories.
Lines come from different studies, so protocols differ.
Target: Serine/threonine-protein kinase PLK1 (PLK1, Homo sapiens, UniProt P53350)

Nc1ncc(-c2nc(N3CCOCC3)nc(N3CCOCC3)n2)c(C(F)F)n1 gave a remaining binding of 66% (binding; competition with immobilised ligand; 10 µM).
O=c1[nH]c2ccccc2n1C1CCN(Cc2ccc(-c3[nH]c4cc5ncnc5cc4nc3-c3ccccc3)cc2)CC1 has a remaining signal of 109% (cell-free assay; 0.5 µM).
For Cc1nn(C)cc1-c1nc2c(N3CCN(Cc4ccc(Cl)cc4)CC3)c(Cl)cnc2[nH]1, the remaining binding was 100% (binding; competition with immobilised ligand; 1 µM).
Cn1cc(-c2cccc(N3CCc4c(sc5c4CC(C)(C)C5)C3=O)c2CO)cc(Nc2ccncn2)c1=O gave an inhibition of 4% (enzyme activity; inhibitor; 1 µM).
With C#Cc1n[nH]c2c(-c3cn([C@@H](C)c4ccccc4)c(=O)[nH]c3=O)cc(F)cc12 the inhibition was 2.9% (enzyme activity; inhibitor; 0.1 µM).
The remaining binding of N#CC1(c2ccccn2)CCN(Cc2cc(C(=O)O)c(=O)n3ccccc23)CC1 is reported as 70% (cell-free assay; competition with immobilised ligand; 1 µM).
The remaining activity of CC(C)(C)c1cc(C=C(C#N)C#N)cc(Br)c1O is reported as 92.3% (enzyme activity; inhibitor; 0.5 µM).
For Cn1cc(-c2cc(F)cc(N3CCn4c(cc5c4CCCC5)C3=O)c2CO)cc(Nc2ccc(N3CCN(C4COC4)CC3)cn2)c1=O, the inhibition was 11% (enzyme activity; inhibitor; 0.1 µM).
For Cn1cncc1[C@@](O)(COc1ccc(C#N)cc1-c1ccc(OC(F)(F)F)cc1)c1ccc(C#N)cc1, the remaining binding was 83% (cell-free assay; competition with immobilised ligand; 1 µM).
C#Cc1n[nH]c2c(-c3cn([C@@H](C)c4ccccn4)c(=O)[nH]c3=O)cc(F)cc12 has an inhibition of 2.9% (enzyme activity; inhibitor; 0.1 µM).
With COc1ncccc1-c1cnn2ccc(N3CCN(C(=O)OC(C)C)CC3)nc12 the remaining binding was 100% (binding; competition with immobilised ligand; 1 µM).
